# An excerpt weighted towards active compounds, which were near 1.6% of everything screened.
# PPC-1+TRAIL kill: PPC-1 cancer cell killing with TRAIL present | PPC-1 cells + TRAIL, ATPLite viability luminescence | cell killing (% activity), % at 4 µM or 5 µM | 220,000 tested, 0.41% active | AID 1443;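 active means cell killing above 50% in the first pass at 4 µM, then a duplicate retest at 5 µM averaging 50% or more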;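 further: plate controls were cells with TRAIL plus DMSO for no effect and medium-only wells lacking cells for full effect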
# FLuc inh counter: counter-screen for luciferase assay inhibitors: firefly luciferase inhibition | P08659 | ATPLite firefly luciferase biochemical luminescence, 10 min | inhibition, % at 10 µM | 200,000 tested, 1.5% active | AID 1006;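 active means inhibition above about 50% when tested at 10 µM, limit read from the data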
# Target sequence (P08659 whole entry, looked up): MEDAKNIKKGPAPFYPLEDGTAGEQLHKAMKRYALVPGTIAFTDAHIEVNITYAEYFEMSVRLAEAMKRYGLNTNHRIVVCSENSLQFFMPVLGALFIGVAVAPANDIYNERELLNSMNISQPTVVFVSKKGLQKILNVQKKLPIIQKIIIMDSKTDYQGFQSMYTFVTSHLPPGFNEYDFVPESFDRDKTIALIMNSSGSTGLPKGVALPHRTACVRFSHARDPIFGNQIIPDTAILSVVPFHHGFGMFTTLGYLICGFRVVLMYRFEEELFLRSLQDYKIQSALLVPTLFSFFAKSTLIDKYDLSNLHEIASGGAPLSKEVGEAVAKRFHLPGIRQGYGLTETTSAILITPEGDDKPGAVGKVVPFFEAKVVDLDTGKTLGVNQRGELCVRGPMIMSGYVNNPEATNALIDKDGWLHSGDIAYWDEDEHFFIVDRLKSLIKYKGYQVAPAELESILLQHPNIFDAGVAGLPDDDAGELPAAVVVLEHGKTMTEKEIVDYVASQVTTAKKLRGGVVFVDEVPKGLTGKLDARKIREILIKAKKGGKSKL
# FLuc act counter: affects firefly luciferase, flagging false hits in luciferase stimulation screens; P08659; 200,000 tested, under 10 active; AID 1027; activation factor at 10 µM; ATPlite luciferase biochemical, luminescence, 10 min; 0 = ATP-free wells, 1 = DMSO control;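 active means luciferase activation factor, scaled between plate controls, of at least 2 with compound at 10 µM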
#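 System: Luciferase/luciferin detection reagent, cell-free biochemical luciferase assay | Medium: PBS buffer for ATP | Dosing: Test compounds dosed from 2 mM stocks in 100% DMSO | Timing: 10 min at ambient temperature | Signal: Luminescence measurement of luciferase light output | Evaluation: Luciferase activation, seen as luminescence increase over controls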
# Platelet DG rel: platelet dense granule release activity; human platelet-rich plasma, SFLLRN dense granule ATP release, luminescence; 300,000 tested, 0.22% active; AID 1663; inhibition, %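 (compounds screened at 7.5 µM in platelet-rich plasma)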;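 active means mean replicate score, as percent of positive control, at or above 50; inconclusive means mean below 50 but at least one replicate at or above 50; inactive means mean and every replicate below 50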
# TRAIL sens C8: caspase-8 TRAIL sensitization; NB7+C8 cells + TRAIL, ATPlite viability luminescence; inhibition (viability loss, TRAIL sensitization), % at 10 µM; 360,000 tested, 1% active; AID 624354;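 active means compounds causing at least 50% loss of cell viability in the single-dose screen, relative to plate controls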
# PPC-1 tox: kills PPC-1 cells; cytotoxicity, % at 5 µM; PPC-1 viability, ATPlite luminescence, overnight; 1,200 tested, 50% active; AID 1447; shares compounds with PPC-1+TRAIL kill;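 active means reconfirmed compounds whose average cytotoxicity reaches 50% or more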;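 further: 0% = DMSO-treated cells and 100% = wells holding medium but no cells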
# * hit, by the source's call; ? = inconclusive; . = no result given.
SMILES,PPC-1+TRAIL kill,FLuc inh counter,FLuc act counter,Platelet DG rel,TRAIL sens C8,PPC-1 tox
CCCN1C(=O)/C(=C/c2ccc(C)s2)SC1=Nc1ccc(OC)cc1,-19.2,-9.0,1.1,3.9,-6.7,.
Cc1ccc(/C(N)=N/OC(=O)CCC2CCCCC2)cc1,10.7,1.9,1,-5.8,2.1,.
Cc1occc1C(=O)O/N=C(\N)c1ccccc1,56.9*,.,.,72.5*,70.5*,55.4*
CCOc1ccc(NC(=S)N2CCCC2)cc1,.,.,.,.,5.9,.
COc1ccc(C(=O)NNC(=O)C(=O)Nc2ccc(C)cc2)cc1,.,.,.,0.8,12.4,.
C(=N\Nc1nc2ccccc2[nH]1)/c1ccccn1,79.0*,95.9*,0,62.0*,91.5*,80.4*
O=C(CSc1nnc(Cc2cccs2)n1C1CCCCC1)N1CCCc2ccccc21,2.3,0.7,1,3.5,20.3,6.9
CC1=C(C(=O)N2CCOCC2)CC(CC(=O)NC2CCCCC2)C(=O)N1Cc1ccc(F)cc1 (stereo not drawn),.,.,.,.,23.0,.
COC(=O)C[C@@H]1C=C[C@@H](NC(=O)C2CCC2)[C@@H](CO)O1,.,.,.,.,6.7,.
c1ccc(OCc2nc3ccccc3[nH]2)cc1,23.6,34.3,0.7,-0.4,14.3,.
Nc1nc2ccccc2n1C(=O)c1ccccc1,61.6*,89.9*,0.1,31.9,76.6*,61.6*
COc1cc(SC)ccc1C(=O)Nc1nccs1,67.0*,91.5*,0.1,6.8,80.5*,69.3*
COC(=O)N/N=C/c1c[nH]c2ccccc12,8.5,0.2,1,15.0,-3.0,.
CN1C(=O)[C@H]2[C@@H](c3ccc(C(F)(F)F)cc3)N[C@]3(CCCN(CC4CCCCC4)C3=O)[C@H]2C1=O,.,.,.,.,-11.8,.
Cc1nc2ccc(NC(=O)Cc3ccsc3)cc2s1,7.5,33.1,0.7,7.9,22.4,10.2
COc1cccc(C(=O)Nc2ccc3ccccc3c2)c1,.,.,.,18.3,47.5,.
CN1CCCCC1(C)C(=O)NCc1cc(Cl)ccc1F (stereo not drawn),.,.,.,.,-11.9,.
Cc1ccc(S(=O)(=O)N2C(c3ccccc3)CC(=O)C3CN(S(=O)(=O)c4ccc(Cl)cc4)C(c4ccccc4)CC32)cc1 (stereo not drawn),.,.,.,.,-3.8,.
Cc1cc(Cl)ccc1C(O)c1ncc(-c2cccc(C(F)(F)F)c2)[nH]1 (stereo not drawn),.,.,.,.,-1.6,.
Cc1ccc(Cl)cc1-c1cc(C(=O)NCC2CCCCC2)[nH]n1,.,.,.,.,3.5,.
c1ccc(-c2noc(-c3ccc4c(c3)OCO4)n2)nc1,86.9*,94.1*,0.1,95.0*,85.2*,87.6*
CCOc1ccc(C(=O)Nc2nnc(NC(=S)Nc3ccccc3)s2)cc1,13.3,23.2,0.8,2.4,54.9*,8.2
O=C(Nc1ccccc1)C1Cc2c(-c3ccco3)ccnc2O1 (stereo not drawn),.,.,.,.,3.3,.
COc1cccc(-c2nc(-c3ccccn3)no2)c1,76.5*,93.0*,0.1,26.5,.,81.1*
CCn1c(C)nc2cc(-c3nc4n(n3)Cc3ccccc3-4)ccc21,93.7*,98.2*,0,96.7*,95.8*,93.5*
SMILES,PPC-1+TRAIL kill,FLuc inh counter,FLuc act counter,Platelet DG rel,TRAIL sens C8,PPC-1 tox
COc1ccc2nc(-c3cccc(N)c3)[nH]c2c1,51.9*,86.7*,0.1,28.4,52.4*,52.5*
COc1ccc(N/C(=N\c2nc(C)cc(C)n2)NC(=O)C(C)C)cc1OC,-10.3,-10.0,1.1,.,-5.1,-16.7
C/C(=N\NC(=O)c1n[nH]c2c1CCC2)c1ccco1,39.5,.,.,30.6,63.7*,40.2
O=C(Nc1ccc2c(c1)OCCO2)c1ccc(Br)o1,52.1*,81.9*,0.2,.,60.9*,51.1*
N#CCc1nc(CSc2nc3ccccc3s2)cs1,-14.7,5.9,0.9,-2.3,28.7,-31.5
COc1ccc(S(=O)(=O)N(C)CC(=O)N2CCC(C(N)=O)CC2)cc1,5.8,-6.7,1.1,0.4,-9.9,11.9
CCCn1c(N)c(C(=O)CSc2nnc(Cc3ccccc3)o2)c(=O)n(C)c1=O,12.8,-0.6,1,5.7,4.4,8.3
COc1ccc(N2CCN(c3ccc(NC(=O)C4CCCCC4)cc3C#N)CC2)cc1,-5.2,-3.8,1,-3.7,-6.2,8.1
CCOc1ccc(C(=O)Nc2cccc(C)n2)cc1,51.0*,79.0*,0.2,30.0,57.3*,52.4*
O=C(Nc1ccc2c(c1)OCCO2)c1cc2ccccc2o1,56.5*,92.1*,0.1,11.4,79.4*,55.8*
Cc1cnc(NC(=O)COc2ccccc2Cl)s1,60.0*,91.4*,0.1,26.8,77.4*,58.8*
C/C(=N\N1C(=O)c2ccccc2NC1c1ccco1)c1ccccc1O (stereo not drawn),46.2,1.8,1,0.6,76.0*,50.0*
Cc1cc(C)c(C#N)c(SCc2nc3ccccc3c(=O)[nH]2)n1,80.5*,38.5,0.6,-0.5,77.3*,78.8*
COCCN(C(=O)c1cc(OC)c(OC)c(OC)c1)c1c(N)n(Cc2ccccc2)c(=O)[nH]c1=O,10.3,-3.1,1,-1.9,-4.5,3.1
O=C(O)CSc1nnc(NC(=O)c2ccc3c(c2)OCO3)s1,65.7*,91.3*,0.1,1.6,73.9*,67.1*
C(=N\Nc1nc2ccccc2[nH]1)/c1ccc2ncccc2c1,70.5*,.,.,11.8,81.3*,71.7*
COc1cc(C23CCCN(CCC(C(C)(C)C)C2)C32OCCO2)cc(OC)c1OC (stereo not drawn),.,.,.,.,-17.0,.
Cc1nc2ccc(NC(=O)Cc3cccc(F)c3)cc2s1,3.0,4.2,1,8.0,2.7,.
CCOC(=O)c1c(CSC(=N)N)n(-c2ccc(Br)cc2)c2cc(Br)c(OC(C)=O)cc12,13.5,-4.6,1,.,8.8,.
CC(c1nc2ccccc2n1Cc1ccccc1)n1c(-c2cnccn2)nc2ccccc21 (stereo not drawn),.,.,.,.,7.0,.
CCOC(=O)[C@]12CCCC=C1N(Cc1ccccc1)C(=O)[C@H](CC(=O)NCCCN1CCCC1=O)C2,.,.,.,.,-6.3,.
CC(C)(C)c1ccc(-c2nnc(N)s2)cc1,47.4,87.0*,0.1,4.7,70.6*,47.7
COc1ccc(-c2nc(Cn3c(SCc4ccc(C)cc4)nc4ccncc43)c(C)o2)cc1OC,19.9,42.7,0.6,20.1,2.6,14.0
Cc1noc2ncnc(Sc3ccccc3Cl)c12,3.5,2.7,1,-1.4,-17.0,.
CC(C)(C)c1ccc(-c2noc(CCC(=O)N3CCOCC3)n2)cc1,44.7,82.6*,0.2,2.9,64.3*,37.1
O=C(N/C(=C/c1cccc(Br)c1)C(=O)N1CCCCC1)c1ccco1,.,.,.,.,5.3,.
OC(c1ccccc1)(c1nc(-c2ccc(F)c(Cl)c2)cs1)C(F)(F)F (stereo not drawn),.,.,.,.,-10.1,.
CC1(C(=O)Nc2nccs2)CCN1C(=O)CC(c1ccccc1)c1ccccc1 (stereo not drawn),.,.,.,.,-6.6,.
COC(=O)c1ccc(NC(=O)CN(C)S(=O)(=O)c2ccc(OC)c(C)c2)cc1,-9.6,-0.7,1,5.2,-8.3,-1.8

# From PubChem BioAssay
